In ChEMBL document CHEMBL1147561, “Application of the four-component Ugi condensation for the preparation of sulfated glycoconjugate libraries” (Bioorg Med Chem Lett, 2004):

Assays:
[1] = target: Fibroblast growth factor 1 (Homo sapiens, UniProt P05230); test: Binding affinity for human fibroblast growth factor 1 in surface plasmon resonance (SPR) assay
In short: (§1)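 SPR solution affinity format: growth factor pre-equilibrated with ligand in solution, mixture passed over a heparin-immobilized sensor chip. Free (unbound) growth factor binding to heparin raises the SPR response and gives its concentration. Kd calculated from the decline in free growth factor concentration versus ligand concentration. Values are mean and SD of at least two independent measurements.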

[2] = target: T1, Fibroblast growth factor 2 (Homo sapiens, UniProt P09038); test: Binding affinity for human fibroblast growth factor 2 in surface plasmon resonance (SPR) assay; in short: as §1
[3] = target: T1, Fibroblast growth factor 2; test: Binding affinity for human fibroblast growth factor 2 in surface plasmon resonance (SPR) assay (No binding); in short: as §1

T1 sequence (P09038 143-288 limits assumed): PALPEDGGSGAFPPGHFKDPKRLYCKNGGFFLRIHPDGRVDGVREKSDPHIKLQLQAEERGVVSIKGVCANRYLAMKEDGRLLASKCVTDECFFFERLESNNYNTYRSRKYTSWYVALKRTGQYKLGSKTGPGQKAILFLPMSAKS
Fibroblast growth factor 1, sequence (P05230 whole entry): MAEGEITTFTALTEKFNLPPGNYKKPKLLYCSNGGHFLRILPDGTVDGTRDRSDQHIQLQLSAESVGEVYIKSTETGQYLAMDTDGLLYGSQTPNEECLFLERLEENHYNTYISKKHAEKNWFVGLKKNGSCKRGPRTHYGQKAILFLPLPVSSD

| SMILES | Kd [1] [µM] | Kd [2] [µM] | Kd [3] [µM] |
| --- | --- | --- | --- |
| O=C(CN(CCOS(=O)(=O)O)C(=O)C1OC(OS(=O)(=O)O)C(OS(=O)(=O)O)C(OS(=O)(=O)O)C1OS(=O)(=O)O)NC1CCCCC1 (centres undefined) | 2340 | > 800 |  |
| O=C(NC1CCCCC1)C(c1ccccc1)N(Cc1ccccc1)C(=O)C1OC(OS(=O)(=O)O)C(OS(=O)(=O)O)C(OS(=O)(=O)O)C1OS(=O)(=O)O (centres undefined) | 62.5 |  | > 800 |
| O=C(CN(Cc1ccccc1)C(=O)C1OC(OS(=O)(=O)O)C(OS(=O)(=O)O)C(OS(=O)(=O)O)C1OS(=O)(=O)O)NC1CCCCC1 (centres undefined) | 122 | 254 |  |
| CO[C@H]1O[C@@H](COCC(=O)N(CC(=O)NC2CCCCC2)[C@H]2CC[C@H](N(CC(=O)NC3CCCCC3)C(=O)COC[C@@H]3O[C@H](OC)[C@H](OS(=O)(=O)O)[C@@H](OS(=O)(=O)O)[C@@H]3OS(=O)(=O)O)CC2)[C@@H](OS(=O)(=O)O)[C@H](OS(=O)(=O)O)[C@H]1OS(=O)(=O)O | 32.6 | 27.9 |  |
| CO[C@H]1O[C@@H](COCC(=O)N(CC(=O)NCCO[C@H]2O[C@@H](COS(=O)(=O)O)[C@@H](OS(=O)(=O)O)[C@H](OS(=O)(=O)O)[C@H]2OS(=O)(=O)O)Cc2ccccc2)[C@@H](OS(=O)(=O)O)[C@H](OS(=O)(=O)O)[C@H]1OS(=O)(=O)O | 4.84 | 16 |  |
| CO[C@H]1O[C@@H](COCC(=O)N(CC(=O)NC2CCCCC2)Cc2ccccc2)[C@@H](OS(=O)(=O)O)[C@H](OS(=O)(=O)O)[C@H]1OS(=O)(=O)O | 260 | 200 |  |
| CO[C@H]1O[C@@H](COCC(=O)N(CCS(=O)(=O)O)CC(=O)NC2CCCCC2)[C@@H](OS(=O)(=O)O)[C@H](OS(=O)(=O)O)[C@H]1OS(=O)(=O)O | 296 | 551 |  |
| CC(C)(CC(=O)N(CCO[C@H]1O[C@@H](COS(=O)(=O)O)[C@@H](OS(=O)(=O)O)[C@H](OS(=O)(=O)O)[C@H]1OS(=O)(=O)O)CC(=O)NC1CCCCC1)CC(=O)N(CCO[C@H]1O[C@@H](COS(=O)(=O)O)[C@@H](OS(=O)(=O)O)[C@H](OS(=O)(=O)O)[C@H]1OS(=O)(=O)O)CC(=O)NC1CCCCC1 | 10 | 34 |  |
| CC(=O)N(CC(=O)NCCO[C@H]1O[C@@H](COS(=O)(=O)O)[C@@H](OS(=O)(=O)O)[C@H](OS(=O)(=O)O)[C@H]1OS(=O)(=O)O)Cc1ccccc1 | 34.3 | 287 |  |
| O=C(CN(Cc1ccccc1)C(=O)CO[C@@H]1[C@H](OS(=O)(=O)O)O[C@H](COS(=O)(=O)O)[C@H](OS(=O)(=O)O)[C@H]1OS(=O)(=O)O)NCCO[C@H]1O[C@@H](COS(=O)(=O)O)[C@@H](OS(=O)(=O)O)[C@H](OS(=O)(=O)O)[C@H]1OS(=O)(=O)O | 6.36 | 85 |  |
| O=C(CN(Cc1ccccc1)C(=O)C1OC(OS(=O)(=O)O)C(OS(=O)(=O)O)C(OS(=O)(=O)O)C1O)NC1CCCCC1 (centres undefined) | 587 | 1160 |  |
| O=C(CN(Cc1ccccc1)C(=O)C1OC(OS(=O)(=O)O)C(OS(=O)(=O)O)C(OS(=O)(=O)O)C1OS(=O)(=O)O)NCc1ccccc1 (centres undefined) | 104 | 206 |  |
